# Assay results taken from ChEMBL document CHEMBL3352753, “Novel strategy to boost oral anticoagulant activity of blood coagulation enzyme inhibitors based on biotransformation into hydrophilic conjugates” (Bioorg Med Chem, 2014).
# Active and inactive are the calls of the source. The rule behind the calls is not given here.
# Experiments:
# [1] = biological target: Coagulation factor X (Homo sapiens, UniProt P00742); assay: Inhibition of purified factor 10a (unknown origin) using chromogenic substrate S-2222 by spectrophotometry
# Chain of Coagulation factor X (P00742 41-179 limits assumed): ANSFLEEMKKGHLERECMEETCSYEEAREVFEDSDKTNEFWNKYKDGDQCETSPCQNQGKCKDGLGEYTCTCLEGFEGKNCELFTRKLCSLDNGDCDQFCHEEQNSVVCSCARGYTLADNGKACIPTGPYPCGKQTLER
# Chain of Coagulation factor X (P00742 235-488 limits assumed): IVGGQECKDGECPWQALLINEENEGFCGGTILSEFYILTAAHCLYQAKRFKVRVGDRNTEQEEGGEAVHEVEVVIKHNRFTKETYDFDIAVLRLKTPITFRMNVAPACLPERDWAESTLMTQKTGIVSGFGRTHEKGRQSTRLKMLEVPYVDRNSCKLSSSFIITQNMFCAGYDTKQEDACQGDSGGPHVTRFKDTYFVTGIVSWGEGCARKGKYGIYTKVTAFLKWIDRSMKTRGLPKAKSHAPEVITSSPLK
# Outline: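 Chromogenic assay with S-2222 substrate in 0.05 M Tris-HCl pH 8.4 or 0.15 M NaCl. Reaction started by adding enzyme, and A405 read continuously at 37 °C. IC50 taken from a plot of logit residual activity against log inhibitor concentration. Mean of three separate determinations.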
# [2] = biological target: Prothrombin (Homo sapiens, UniProt P00734); assay: Inhibition of purified thrombin (unknown origin) using chromogenic substrate S-2238 by spectrophotometry
# Outline: (§1)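 Chromogenic amidolysis started by adding enzyme, with A405 monitored continuously at 37 °C. Thrombin was 0.20 U/mL final with S-2238. Trypsin was 1.0 U/mL final with S-2222. Hydrolysis rate recorded as mOD/min.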
# [3] = biological target: Trypsin (Homo sapiens, UniProt P07477+P07478+P35030); assay: Inhibition of purified trypsin (unknown origin) using chromogenic substrate S-2222 by spectrophotometry; type: protein assay; outline: as §1
# [4] = system: Plasma; assay: Anticoagulant activity in cynomolgus monkey plasma assessed as concentration required to double prothrombin time by coagulometry; type: functional, Macaca fascicularis
# Outline: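 Citrated cynomolgus monkey blood spun at 3000 rpm for 10 min to give platelet-poor plasma, stored at −40 °C. Prothrombin time measured by coagulometer at 37 °C with thromboplastin, compared against a distilled water control. CT2 (concentration doubling clotting time) estimated from each individual concentration–response curve. Mean of three separate determinations.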
# [5] = system: Cynomolgus monkey; assay: Ex vivo anticoagulant activity in cynomolgus monkey plasma at 0.1 mg/kg, iv as single bolus dose measured after 5 mins post dose; type: functional, organism-based; set-up: dose 0.1 mg/kg; details: Macaca fascicularis
# Outline: (§2)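 Cynomolgus monkeys (n = 3) received a single intravenous bolus. Citrated blood was taken 5 min later and platelet-poor plasma prepared by centrifugation. PT expressed relative to normal cynomolgus monkey plasma, as mean + SD.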
# [6] = system: Plasma; assay: Drug level in cynomolgus monkey plasma treated with 4'-Bromo-2'-[(5-chloro-2-pyridyl)carbamoyl]-6'-hydroxyl-1-isopropylpiperidine-4-carboxanilide hydrochloride at 10 mg/kg, po as single bolus dose measured after 1 to 24 hrs post dose; type: ADME, organism-based, Macaca fascicularis; set-up: dose 10 mg/kg, route oral; details: in vivo
# Outline: (§3)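 Male cynomolgus monkeys (4.0–4.5 kg, n = 3), fasted, given 10 mg/kg orally as a suspension in 0.5% methylcellulose. Blood sampled at 1, 2, 4, 6, 8, 12 and 24 h and spun to plasma. Samples underwent solid-phase extraction, were dried, reconstituted in mobile phase and measured by LC–MS/MS for parent and glucuronide, with an internal standard. Dose and concentrations expressed as free form. LOQ 10 ng/mL.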
# [7] = Lipophilicity, logD of the compound; type: physicochemical; details: octanol/water
# [8] = Permeability of the compound at pH 6.5 after 2 hrs by PAMPA; type: ADME; details: read-out: permeability
# Outline: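 PAMPA in a filter-plate sandwich. Sample was 50 µM final, in buffer with 10% DMSO, filtered before use. Donor was pH 6.5 and acceptor pH 7.4. Plates incubated 2 h at 25 °C in humid air. Donor and acceptor contents quantified by UV spectrum (270–400 nm) against reference standards. n = 2.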
# [9] = system: Cynomolgus monkey; assay: Ex vivo anticoagulant activity in cynomolgus monkey plasma at 1 mg/kg, iv as single bolus dose measured after 5 mins post dose; type: functional, organism-based; set-up: dose 1 mg/kg; details: Macaca fascicularis; outline: as §2
# [10] = system: Cynomolgus monkey; assay: Ex vivo anticoagulant activity in cynomolgus monkey plasma at 1 to 10 mg/kg, po as single bolus dose measured after 5 mins post dose; type: functional, organism-based; details: Macaca fascicularis
# [11] = system: Cynomolgus monkey; assay: Ex vivo anticoagulant activity in cynomolgus monkey plasma at 1 mg/kg, po as single bolus dose measured after 5 mins post dose; type: functional, organism-based; set-up: dose 1 mg/kg; details: Macaca fascicularis
# [12] = system: Plasma; assay: Drug metabolism in cynomolgus monkey plasma assessed as formation of glucuronide metabolite at 10 mg/kg, po as single bolus dose measured after 1 to 24 hrs post dose; type: ADME, organism-based, Macaca fascicularis; set-up: dose 10 mg/kg, route oral; details: in vivo; outline: as §3
IC50 [1] [nM],IC50 [2] [nM],IC50 [3] [nM],Drug metabolism [6],logD [7],Papp at 2 h [8] [×10⁻⁶ cm/s],Drug metabolism [12],Compound,2PT [4] [µM],Activity [5],Activity [9],Activity [10],Activity [11]
8.2,,,,,,,CC(C)N1CCC(C(=O)Nc2c(O)cc(Cl)cc2C(=O)Nc2ccc(Cl)cn2)CC1,,,,,
4,> 100000,> 100000,,,> 30,metabolite_detected,CC(C)N1CCC(C(=O)Nc2c(O)cc(Br)cc2C(=O)Nc2ccc(Cl)cn2)CC1,0.31,,,,Active

# Further lines, the compound ahead of its results:
Compound,IC50 [1] [nM],IC50 [2] [nM],IC50 [3] [nM],Drug metabolism [6],logD [7],Papp at 2 h [8] [×10⁻⁶ cm/s],Drug metabolism [12],2PT [4] [µM],Activity [5],Activity [9],Activity [10],Activity [11]
CC(C)N1CCC(C(=O)Nc2c(O[C@@H]3O[C@H](C(=O)O)[C@@H](O)[C@H](O)[C@H]3O)cc(Br)cc2C(=O)Nc2ccc(Cl)cn2)CC1,4.9,> 100000,> 100000,metabolite_detected,-1.1,,,0.28,Active,,,
CC(C)N1CCC(C(=O)Nc2ccc(Cl)cc2C(=O)Nc2ccc(Cl)cn2)CC1,5.8,,,,1.8,> 30,,0.22,,Active,Active,
CC(C)N1CCC(C(=O)Nc2c(O[C@@H]3O[C@H](C(=O)O)[C@@H](O)[C@H](O)[C@H]3O)cc(Cl)cc2C(=O)Nc2ccc(Cl)cn2)CC1,15,,,,,,,,,,,
